S1P2 ag – S1P2 (human) receptor agonism; AID 729; 97,000 tested, 0.46% active; activation, % at 4.5 µM; O95136; S1P2-expressing cell line, agonist reporter read-out; in the data active = activation above about 16%;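 note: 0% = vehicle low control and 100% = maximal reference agonist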
Target sequence (O95136 whole entry, looked up): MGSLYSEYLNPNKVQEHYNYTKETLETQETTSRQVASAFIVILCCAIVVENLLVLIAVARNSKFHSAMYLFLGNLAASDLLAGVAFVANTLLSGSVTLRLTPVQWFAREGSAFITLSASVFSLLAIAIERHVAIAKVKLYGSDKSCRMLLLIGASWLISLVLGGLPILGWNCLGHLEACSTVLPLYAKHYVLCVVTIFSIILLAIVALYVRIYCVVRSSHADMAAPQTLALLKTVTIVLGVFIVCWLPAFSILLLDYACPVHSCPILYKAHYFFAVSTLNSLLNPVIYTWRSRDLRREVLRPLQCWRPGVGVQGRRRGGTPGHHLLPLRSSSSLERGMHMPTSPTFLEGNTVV
GALR2 antag – antagonists of human galanin receptor 2 (GALR2); O43603; GALR2-expressing cells, antagonist mode; inhibition, % at 4 µM; 140,000 tested, 0.39% active; AID 828; in the data active = inhibition above about 27%;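 note: cells stimulated with galanin 1-16 at roughly its EC80; 0% = agonist challenge control and 100% = basal control without agonist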
GALR2 ag – agonists of human galanin receptor 2 (GALR2) | 140,000 tested, 0.48% active | AID 803 | activation, % (test concentration not listed) | O43603 | GALR2-expressing cells, agonist activation read-out; in the data active = activation above about 5%, passing the limit was not always enough;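 note: 0% = vehicle buffer wells and 100% = reference agonist at full effect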
Rev-RRE block – HIV Rev-RRE protein-RNA interaction inhibition | 97,000 tested, 0.79% active | Rev peptide-RRE RNA binding, FRET | inhibition, % at 8 µM | P05866;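 active = inhibition above the screen-wide mean plus 3 SD, cut at about 35% in these data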;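 note: 0% = median DMSO wells and 100% = median Neomycin B control wells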
Target sequence (P05866 whole entry, looked up): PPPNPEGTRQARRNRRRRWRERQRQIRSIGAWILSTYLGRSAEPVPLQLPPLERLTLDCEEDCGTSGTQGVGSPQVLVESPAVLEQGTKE
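Material: labelled RRE RNA duplex and labelled Rev peptide / Buffer or medium: HEPES pH 7.5 salt buffer with EDTA / Compound dosing: single point, 8 µM final nominal compound concentration / Benchmarks: DMSO low control, neomycin B high control / Timing: 5 min preincubation and 15 min binding, 25 °C / Technique: FRET fluorescence readout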
S1P2 blocker – blocks the human S1P2 receptor; O95136; cell-based S1P2 antagonist assay, inhibition at 5 uM; inhibition, % at 5 µM; 97,000 tested, 0.21% active; AID 736; in the data active = inhibition above about 45%;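 note: CRE beta-lactamase reporter cells expressing human S1P2 stimulated with S1P; 0% = agonist at EC80 alone and 100% = agonist plus reference antagonist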
EphB4 ephrin blk – blocks human EphB4 binding to ephrin-B2. EphB4 LBD / TNYL-RAW-Alexa532 peptide, fluorescence polarization. P54760. inhibition, % at 7 µM. 97,000 tested, 0.15% active. AID 720;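 active = inhibition above the screen-wide mean inhibition plus 3 SD, cut at about 15% in these data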;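 note: 0% = DMSO wells and 100% = excess unlabeled TNYL-RAW peptide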
* hit, by the source's call; x = not tested or not shown; [ ] = dose if it differs, or a comment. An excerpt weighted towards active compounds, which were near 1.8% of everything screened.

SMILES | S1P2 ag | GALR2 antag | GALR2 ag | Rev-RRE block | S1P2 blocker | EphB4 ephrin blk
CCNc1cc2n(c(=O)n1)CCc1cc(OC)c(OC)cc1-2 | 9 | -5 | -2 | 17 | -28 | 2
CC(C)(C)c1ccc(/C=C2\SC(=O)N(CCNC(=O)c3cccc(S(=O)(=O)N4CCOCC4)c3)C2=O)cc1 | x | -4 | 0 | x | x | x
COc1cc(/C=C(/C#N)c2ccc(F)cc2)ccc1Oc1ccc([N+](=O)[O-])cn1 | x | -1 | -2 | x | x | x
O=C(Cn1ccc(C(F)(F)F)n1)N/N=C/c1ccc2c(c1)OCO2 | x | -1 | 0 | x | x | x
Nc1c(CO)nnn1-c1ccccc1 | x | 16 | 1 | x | x | x
CNc1ccc(Br)cc(C(=O)/C=C/c2cccc(OC)c2OC)c1=O | -2 | 2 | -3 | 65* | 18 | 2
COc1cccc2c1C(=O)c1c(O)c3c(c(O)c1C2=O)C[C@@](O)(C(C)=O)C[C@@H]3O[C@H]1C[C@H](N)[C@H](O)[C@H](C)O1 | x | 98* | -2 | x | x | x
C/C(=N\Nc1ccc([N+](=O)[O-])cc1)c1ccc(N)cc1 | x | 14 | -2 | x | x | x
Cc1ccccc1Nc1nnc(SCC(=O)NC2CCCc3ccccc32)s1 (centres undefined) | x | -2 | 0 | x | x | x
COc1ccc(N2CCN(c3nc(=S)n(-c4ccccc4)c(C)c3C(C)=O)CC2)cc1 | -1 | -10 | -2 | 40* | -10 | 6
O=C(CSc1cccc(C(F)(F)F)c1)Nc1cc(S(=O)(=O)N2CCCC2)ccc1Cl | x | -18 | 0 | x | x | x
N#Cc1c(Sc2ncc(C(F)(F)F)cc2Cl)nsc1C/C=N\OCc1ccccc1Br | -3 | -9 | -3 | 69* | -3 | 1
CCCCCCc1cc2cc(C(=O)NCc3ccccc3)c(=N)oc2cc1O | 5 | -5 | 5 | 104*[fluorescence artefact?] | -12 | -7
COc1ccc(NCc2cc3cc(OC)ccc3[nH]c2=O)cc1 | -5 | -11 | 0 | 15 | 3 | 4
Nc1c(C(=O)Nc2ccccc2F)sc2nc(Cc3ccccc3)cc(C(F)(F)F)c12 | -5 | -7 | -1 | 82*[fluorescence artefact?] | 10 | -3
CCN(CC)c1ccc2c(c1)OC(N)=C(C#N)C2c1cccnc1 (centres undefined) | 1 | 3 | 2 | 121*[fluorescence artefact?] | -10 | -8
Cc1nnc(Sc2nc3c(c(=O)[nH]c(=O)n3C)n2CCCc2ccccc2)s1 | 27* | -5 | -3 | 3 | -31 | 1
CCOC(=O)N1CCC(NC(=O)C2CCCN(Cc3nc(-c4cccc(Cl)c4)oc3C)C2)CC1 (centres undefined) | -2 | 25 | -1 | 1 | 61* | 2
Cc1cc(C(=O)Cn2ncc(Cl)c(Cl)c2=O)c(C)n1CC(F)(F)F | x | 20 | 0 | x | x | x
CCCCn1[nH]c(-c2ccccc2)cc1=O | x | 11 | 0 | x | x | x
O=C(Cc1c[nH]c2ccccc12)Nc1nc2ccccc2[nH]1 | 609* | 18 | -2 | 9 | 10 | -1
O=C(O)CC(C(=O)O)N1C(=O)/C(=C/c2ccc(-c3nc4ccccc4s3)o2)SC1=S (centres undefined) | -3 | 6 | -2 | 52* | 0 | -14
CCOC(=O)c1sc2nc(N3CCOCC3)c3c(c2c1N)CCCC3 | 1 | -1 | -1 | 2 | 16 | 1
CCc1nc2ccccc2c(C(=O)OCC(=O)Nc2ccc(S(=O)(=O)N3CCOCC3)cc2)c1C | x | 3 | 1 | x | x | x
CC(=O)Nc1nonc1NC(C)=O | -5 | 4 | 1 | 10 | 3 | 11
SMILES | S1P2 ag | GALR2 antag | GALR2 ag | Rev-RRE block | S1P2 blocker | EphB4 ephrin blk
Cn1c(=O)c2ncn(CC(=O)N/N=C/c3ccco3)c2n(C)c1=O | x | -5 | -1 | x | x | x
COc1cc2cc3c(N)c(C(=O)Nc4sc(C)c(C)c4C#N)sc3nc2cc1OC | -5 | 5 | -1 | 100*[fluorescence artefact?] | 24 | -7
CN(Cc1ccccc1)Cc1nc2c(c(=O)n(C)c(=O)n2C)n1Cc1ccc(F)cc1 | 39* | -3 | -1 | 8 | 0 | 1
C=CCc1cc(C)cc(C)c1OCCn1cncn1 | -3 | -12 | -2 | 8 | 14 | 17*
O=C(CSc1nnc(-c2ccc3c(c2)OCO3)o1)Nc1ncc(Cl)cc1Cl | x | 6 | -1 | x | x | x
CC(=O)N1CCN(C2=Nc3cccc4cccc2c34)CC1 | x | 7 | -2 | x | x | x
O=S(=O)(c1ccc(N2CCC(c3ccc(Cl)cc3)=N2)cc1)N(CCO)CCO | 111* | -40 | 90* | 1 | -208 | -2
CSc1nnc(C)c(/C=C/Nc2ccc(F)cc2)n1 | -5 | 3 | 0 | 89*[fluorescence artefact?] | 12 | 5
CCN1/C(=C2\C(=O)N(C)C(=S)N2C)C=Cc2cc(C)ccc21 | x | -4 | 1 | x | x | x
COc1cc(/C=N\Nc2ccc([N+](=O)[O-])cc2)ccc1OCC(=O)Nc1ccc(C)c(C)c1 | -4 | 4 | -1 | 76*[fluorescence artefact?] | 18 | 3
Nc1c(C(=O)C2CC2)sc2nc(-c3cccs3)cc(C(F)(F)F)c12 | -12 | 17 | -2 | 107*[fluorescence artefact?] | 23 | -3
COc1cccc(Nc2ncccc2C(=O)NCc2ccccc2)c1 | -2 | 12 | -3 | 52* | 10 | -2
CCCn1c(OC)nc2c1c(=O)n(C)c(=O)n2C | x | 7 | -3 | x | x | x
C=CC(C)N1C(=O)S/C(=C\c2ccc(N3CCOCC3)cc2C)C1=O (centres undefined) | x | 15 | 0 | x | x | x
CC(OC(=O)CNC(=O)c1ccccc1F)C(=O)Nc1nc(-c2ccccc2)cs1 (centres undefined) | x | 7 | -1 | x | x | x
COc1ccc(NCc2nnc(SCC(=O)c3ccc(OC)cc3)o2)cc1 | -2 | -1 | -3 | -1 | -5 | 3
O=C(COC(=O)c1ccccc1C(=O)c1ccccc1)NCCc1ccccc1 | x | -2 | 7.0* | x | x | x
COC(=O)Cc1c(C)c2ccc(OC(=O)c3ccco3)cc2oc1=O | 2 | -2 | 3 | 1 | 2 | 2
Cc1nc2ccccc2n1CCc1nc2c3ccccc3nc(SCC#N)n2n1 | 39* | 0 | 3 | 3 | -1 | -11
CCOC(=O)SC1=N/C(=C\c2ccc(N(C)C)cc2)C(=O)S1 | -5 | 11 | -1 | 101*[fluorescence artefact?] | 27 | -6
CCN(CC)c1ccc2cc(-c3nc4ccccc4[nH]3)c(=O)oc2c1 | -11 | 26 | -2 | 135*[fluorescence artefact?] | 34 | -4
N#CCCNc1c(Cl)cc(Cl)cc1C(=O)O | x | 2 | -2 | x | x | x
Cc1cccc(NC(=S)NCC(c2cccnc2)N(C)C)c1 (centres undefined) | x | -9 | 0 | x | x | x
CCCOC(=O)c1ccc(-c2ccc(C=O)o2)cc1 | x | 0 | 0 | x | x | x
CCc1nc(C)c(C#N)c2cc(OC)c(OC)cc12 | 26* | -4 | -4 | 1 | -50 | -10
CCn1c2ccc(OC)cc2c2nc3ccccc3nc21 | 34* | -1 | -1 | 15 | -33 | -6
CC(=O)Nc1cc(OC(C)=O)c2nonc2c1OC(C)=O | 2 | 96* | 0 | 5 | 98* | 10
CC(C)CN(CC(C)C)C(=O)Cc1coc2ccc3ccccc3c12 | -5 | 0 | -1 | 2 | -7 | 2
CCC(C)n1c(NC(=O)c2ccccc2)c(C#N)c2nc3ccccc3nc21 (centres undefined) | 56* | 2 | 34* | 76* | -77 | -10

High-throughput results (PubChem BioAssay)
